The values that follow come from ChEMBL document CHEMBL4706586, “Structure-activity relationships for a series of (Bis(4-fluorophenyl)methyl)sulfinylethyl-aminopiperidines and -piperidine amines at the dopamine transporter: Bioisosteric replacement of the piperazine improves metabolic stability” (Eur J Med Chem, 2020).

Series [1] is described as follows: Toxicity in Swiss Webster mouse assessed as stimulation of ambulatory activity by measuring total distance travelled at 30 mg/kg, ip measured every 5 mins for 2 hrs. Particulars: in vivo. Type of series: organism-based.
Series [2] addresses Sodium-dependent dopamine transporter (Rattus norvegicus, UniProt P23977). Nature of the series: Displacement of [3H]WIN35428 from DAT in Sprague-Dawley rat striatal membranes incubated for 120 mins by microbeta scintillation counting method. Format: cell membranes, Striatum, Membrane. For orientation: In a radioligand displacement assay an active substance lowers the binding of a labelled ligand.

Series [3] concerns the target Sigma non-opioid intracellular receptor 1 (Cavia porcellus, UniProt Q60492). Nature of the series: Displacement of [3H](+)-pentazocine from sigma 1 receptor in guinea pig brain cortex membranes after 120 mins by scintillation counting analysis. Type of series: cell membranes, Membrane. Put shortly: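 Male guinea pig cortex membranes in 10 mM Tris-HCl/0.32 M sucrose pH 7.4, 5.0 mg/well original wet weight; [3H](+)-pentazocine 3 nM final; inhibitor serial dilutions in 30% DMSO vehicle, triplicate; 120 min at RT; nonspecific with 10 μM PRE084 or (+)-pentazocine.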

The species named for series [4] is Rattus norvegicus. Nature of the series: Selectivity ratio of Ki for SERT in Sprague-Dawley rat midbrain membranes to Ki for DAT in Sprague-Dawley rat striatum membranes.
Series [5] is described as follows: Selectivity ratio of Ki for sigma 1 receptor in guinea pig brain cortex membranes to Ki for DAT in Sprague-Dawley rat striatum membranes. Format: cell membranes.
For series [6], the target named is D(2) dopamine receptor (Homo sapiens, UniProt P14416). Nature of the series: Displacement of [3H]-N-methylspiperone from human D2L receptor expressed in HEK293 cell membranes measured after 60 mins by microbeta scintillation counting method. Further details: species or system Membrane. Put shortly:
(§1)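 Membranes from HEK293 cells stably expressing human D2LR, D3R or D4.4R; 20 μg/well protein (D2LR, D3R) or 30 μg/well (D4.4R); [3H]-N-methylspiperone 0.4 nM final; half-log dilutions in 30% DMSO, triplicate; 60 min RT; nonspecific 10 μM (+)-butaclamol.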

For series [7], the target named is D(3) dopamine receptor (Homo sapiens, UniProt P35462). Briefly: Displacement of [3H]-N-methylspiperone from human D3 receptor expressed in HEK293 cell membranes measured after 60 mins by microbeta scintillation counting method. More on the design: species or system Membrane. Put shortly:
as §1

For series [8], the target named is T1, D(4) dopamine receptor (Homo sapiens, UniProt P21917).
T1 sequence (P21917 whole entry): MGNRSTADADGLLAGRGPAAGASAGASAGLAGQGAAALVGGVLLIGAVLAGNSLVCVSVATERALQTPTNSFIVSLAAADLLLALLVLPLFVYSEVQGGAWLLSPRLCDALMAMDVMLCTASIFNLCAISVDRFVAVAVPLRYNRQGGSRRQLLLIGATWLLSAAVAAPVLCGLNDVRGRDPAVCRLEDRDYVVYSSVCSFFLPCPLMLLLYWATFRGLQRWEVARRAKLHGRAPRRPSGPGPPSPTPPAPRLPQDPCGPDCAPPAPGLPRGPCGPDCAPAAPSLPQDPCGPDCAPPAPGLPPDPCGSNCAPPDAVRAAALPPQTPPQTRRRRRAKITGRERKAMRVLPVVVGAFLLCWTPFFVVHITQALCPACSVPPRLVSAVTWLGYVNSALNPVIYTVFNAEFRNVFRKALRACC
Nature of the series: Displacement of [3H]-N-methylspiperone from human D4.4 receptor expressed in HEK293 cell membranes measured after 60 mins by microbeta scintillation counting method. More on the design: species or system Membrane. Put shortly:
as §1

Series [9] can be described thus: Displacement of [3H]-Nisoxetine from NET in Sprague-Dawley rat frontal cortex membrane after 180 mins by microbeta scintillation counting method. Type of series: cell membranes.
Series [10] in a line: Metabolic stability in rat liver microsomes assessed as compound remaining at 10 uM incubated for 60 mins in presence of NADPH regenerating system by LC-MS/MS analysis. Format: ADME, Microsome. Particulars: 1 h. (In general: Microsomes from liver hold many membrane-bound enzymes, among them those of drug oxidation.)
Series [11] is described as follows: Metabolic stability in rat liver microsomes assessed as compound remaining at 10 uM in presence of NADPH regenerating system by LC-MS/MS analysis. Format: ADME, Microsome.
Series [12] deals with Sodium-dependent serotonin transporter (Rattus norvegicus, UniProt P31652). Nature of the series: Displacement of [3H]citalopram from SERT in Sprague-Dawley rat midbrain membranes incubated for 60 mins by microbeta scintillation counting method. Type of series: cell membranes, Membrane.
Chain of Sodium-dependent serotonin transporter (P31652 whole entry): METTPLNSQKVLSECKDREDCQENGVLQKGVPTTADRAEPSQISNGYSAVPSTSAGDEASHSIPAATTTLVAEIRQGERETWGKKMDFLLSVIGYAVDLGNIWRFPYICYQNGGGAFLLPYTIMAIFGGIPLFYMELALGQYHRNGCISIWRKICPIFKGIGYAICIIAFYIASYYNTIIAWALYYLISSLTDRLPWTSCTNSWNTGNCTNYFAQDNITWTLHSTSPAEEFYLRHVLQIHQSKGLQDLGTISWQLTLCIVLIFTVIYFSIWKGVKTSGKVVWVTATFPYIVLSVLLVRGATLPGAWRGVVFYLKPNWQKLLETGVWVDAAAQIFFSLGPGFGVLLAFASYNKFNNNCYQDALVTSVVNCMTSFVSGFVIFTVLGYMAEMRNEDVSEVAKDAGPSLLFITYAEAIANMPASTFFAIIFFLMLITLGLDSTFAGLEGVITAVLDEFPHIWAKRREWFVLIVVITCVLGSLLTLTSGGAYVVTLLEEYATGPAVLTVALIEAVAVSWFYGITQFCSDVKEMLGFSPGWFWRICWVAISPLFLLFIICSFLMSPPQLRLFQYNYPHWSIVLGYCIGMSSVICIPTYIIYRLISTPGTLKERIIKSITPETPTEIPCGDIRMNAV
Series [13] in a line: Metabolic stability in mouse liver microsomes assessed as compound remaining at 10 uM incubated for 60 mins in presence of NADPH regenerating system by LC-MS/MS analysis. Type of series: ADME, Microsome. Particulars: 1 h.
The nature of series [14]: Toxicity in Swiss Webster mouse assessed as stimulation of ambulatory activity by measuring total distance travelled at 1 to 30 mg/kg, ip measured every 5 mins for 2 hrs. Type of series: organism-based. The conditions noted are these: in vivo, dose 1-30 mg/kg.

Chain of D(3) dopamine receptor (P35462 whole entry): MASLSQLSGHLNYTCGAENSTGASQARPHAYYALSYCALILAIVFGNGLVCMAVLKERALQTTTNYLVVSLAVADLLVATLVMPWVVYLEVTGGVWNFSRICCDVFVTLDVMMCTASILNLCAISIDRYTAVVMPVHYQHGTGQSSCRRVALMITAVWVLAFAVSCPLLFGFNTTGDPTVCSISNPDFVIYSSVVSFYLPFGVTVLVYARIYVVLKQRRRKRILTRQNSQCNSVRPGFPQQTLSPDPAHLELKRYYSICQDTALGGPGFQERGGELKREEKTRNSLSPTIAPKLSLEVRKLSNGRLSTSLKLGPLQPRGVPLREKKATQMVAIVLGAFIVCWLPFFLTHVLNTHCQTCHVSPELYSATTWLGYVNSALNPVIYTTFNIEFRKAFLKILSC
Chain of D(2) dopamine receptor (P14416 whole entry): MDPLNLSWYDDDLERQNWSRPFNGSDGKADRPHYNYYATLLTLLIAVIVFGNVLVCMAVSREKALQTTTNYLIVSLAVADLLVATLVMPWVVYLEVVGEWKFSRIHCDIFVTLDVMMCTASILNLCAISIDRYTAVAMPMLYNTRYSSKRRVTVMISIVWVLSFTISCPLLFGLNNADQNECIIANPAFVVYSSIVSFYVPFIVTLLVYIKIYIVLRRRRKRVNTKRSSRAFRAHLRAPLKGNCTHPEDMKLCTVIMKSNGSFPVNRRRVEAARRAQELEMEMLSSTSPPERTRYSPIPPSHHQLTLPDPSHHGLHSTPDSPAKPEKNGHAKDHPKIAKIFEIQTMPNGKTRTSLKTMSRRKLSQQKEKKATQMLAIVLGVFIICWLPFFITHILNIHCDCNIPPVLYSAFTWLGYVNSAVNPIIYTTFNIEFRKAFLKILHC
Chain of Sodium-dependent dopamine transporter (P23977 whole entry): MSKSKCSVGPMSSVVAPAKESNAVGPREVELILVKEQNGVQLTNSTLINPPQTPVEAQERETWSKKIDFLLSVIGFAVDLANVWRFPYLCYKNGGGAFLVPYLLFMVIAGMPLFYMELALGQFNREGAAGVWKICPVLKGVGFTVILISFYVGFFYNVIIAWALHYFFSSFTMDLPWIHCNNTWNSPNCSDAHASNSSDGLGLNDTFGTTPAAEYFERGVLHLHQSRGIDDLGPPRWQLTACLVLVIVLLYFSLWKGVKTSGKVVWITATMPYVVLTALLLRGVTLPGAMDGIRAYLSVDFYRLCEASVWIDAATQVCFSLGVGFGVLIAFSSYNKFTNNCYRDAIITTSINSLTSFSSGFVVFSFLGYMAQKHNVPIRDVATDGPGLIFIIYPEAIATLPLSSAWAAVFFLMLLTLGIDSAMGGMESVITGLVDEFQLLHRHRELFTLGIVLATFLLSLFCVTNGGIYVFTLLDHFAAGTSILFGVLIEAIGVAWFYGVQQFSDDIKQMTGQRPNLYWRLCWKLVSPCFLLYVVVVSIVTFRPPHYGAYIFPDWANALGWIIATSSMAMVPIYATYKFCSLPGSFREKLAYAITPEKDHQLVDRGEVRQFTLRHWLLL
Chain of Sigma non-opioid intracellular receptor 1 (Q60492 whole entry): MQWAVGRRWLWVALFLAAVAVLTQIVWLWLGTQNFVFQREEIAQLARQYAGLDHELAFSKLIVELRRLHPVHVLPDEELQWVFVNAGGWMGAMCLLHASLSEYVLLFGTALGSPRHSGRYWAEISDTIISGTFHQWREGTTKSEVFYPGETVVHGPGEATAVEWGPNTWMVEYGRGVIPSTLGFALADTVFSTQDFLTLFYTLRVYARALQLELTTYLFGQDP

As for `COC(=O)[C@H]1[C@@H](OC(=O)c2ccccc2)C[C@@H]2CC[C@H]1N2C` [COCAINE], the Activity in [1] was determined as 8000 cm.

One may read the Ki as the dissociation constant of the complex between target and ligand, obtained from inhibition or displacement. With `O=C(c1ccc(F)cc1)N1CCC(NCCSC(c2ccc(F)cc2)c2ccc(F)cc2)CC1`, the Ki in series [2] amounted to 0.00704 µM; in series [3], 0.0321 µM; in series [6], 8.83 µM; in series [7], 5.23 µM; in series [8] it was 9.02 µM; in series [9], 0.258 µM. Besides, the Ratio Ki in [4] was 69.5; in series [5], 4.59. The Stabilty in series [10] was 24%; in [11], 100%.

In the case of `O=C(c1ccc(F)cc1F)N1CCC(NCCSC(c2ccc(F)cc2)c2ccc(F)cc2)CC1`, the Ki in [2] was determined as 0.03 µM; in [12], 0.296 µM; in series [3], 0.0206 µM; in [6], 7.44 µM; in series [7] it was 3.26 µM; in series [9], 1.62 µM. Besides, the Stabilty in series [10] stood at 85%; in series [11] it was 100%; in [13], 33%. For the same molecule, the Activity in series [14] is under 3000 cm.

`OC(Cc1ccccc1)CN1CCC(NCCSC(c2ccc(F)cc2)c2ccc(F)cc2)CC1` (stereo not drawn): the inhibitory constant (Ki) in [2] is 0.0314 µM; in [3] it was 0.309 µM; in [6] it was 4.02 µM; in series [7] it was 0.691 µM; in series [8], 2.2 µM; in series [9], 0.585 µM. Besides, the Stabilty was 74% in [10] and 100% in series [11].

For `[O-][S+](CCNC1CCN(Cc2ccc(F)cc2)CC1)C(c1ccc(F)cc1)c1ccc(F)cc1` (stereo not drawn), the inhibitory constant (Ki) in series [3] stood at 0.0265 µM; in series [6], 12.4 µM; in series [7] it was 12.4 µM; in [8], 76.8 µM; in series [9] it was 11.2 µM. Also, the Ratio Ki in series [4] turned out to be 7.37; in [5] it was 0.52. For the same molecule, the results for the Stabilty in series [10] and in series [11] were 95% and 100%, respectively. In addition, the Activity in series [14] is under 3000 cm.

Consider `OC(CNC1CCN(CCSC(c2ccc(F)cc2)c2ccc(F)cc2)CC1)Cc1ccccc1` (stereo not drawn), for which the Ki in series [3] was 0.088 µM; in series [6], 2.27 µM; in series [7], 0.701 µM; in series [8], 2.67 µM. Besides, the Ratio Ki in series [4] came out at 1.4; in [5] it was 1.84. The Stabilty was determined as 69% in series [10] and 100% in series [11].

On to `NC(=O)C[S+]([O-])C(c1ccccc1)c1ccccc1` (racemic) [MODAFINIL], for which the inhibition constant Ki in series [6] is over 100 µM; in series [7], 39 µM; in series [8] it was over 100 µM.

For `[O-][S+](CCNC1CCN(CC(O)Cc2ccccc2)CC1)C(c1ccc(F)cc1)c1ccc(F)cc1` (stereo not drawn), the Ki in series [3] turned out to be 0.351 µM; in series [6], 6.61 µM; in [7] it was 5.5 µM. For the same molecule, the Ratio Ki in series [4] stood at 6.53; in [5], 3.82. For the same molecule, the Stabilty in series [10] is listed as 22%; in series [11] it was 100%.

For `CC(C)(C)C(=O)N1CCC(NCCSC(c2ccc(F)cc2)c2ccc(F)cc2)CC1`, the Ki came out at 0.163 µM in [3], 6.07 µM in [6], 3.42 µM in [7] and 11.9 µM in series [8].

Consider `Fc1ccc(CN2CCC(NCCSC(c3ccc(F)cc3)c3ccc(F)cc3)CC2)cc1`, for which the Ki in [3] is 0.0133 µM; in series [6] it was 2.92 µM; in series [7], 0.911 µM; in [8], 0.98 µM. Besides, the Ratio Ki came to 10.9 in series [4] and 0.52 in series [5]. Moreover, the Stabilty came to 70% in [10] and 100% in series [11].

Consider `O=C(c1ccc(F)cc1)N1CCC(NCC[S+]([O-])C(c2ccc(F)cc2)c2ccc(F)cc2)CC1` (stereo not drawn), for which the Ki was 1.44 µM in series [3]; 156 µM in [6]; 28.2 µM in series [7]; over 100 µM in series [8]; 23 µM in series [9]. The Ratio Ki worked out at 60.1 in [4] and 18.7 in series [5]. The Stabilty in [10] turned out to be 79%; in [11] it was 100%. Besides, in series [14], the Activity is under 3000 cm.

For `O=C(c1ccccc1)N1CCC(NCCSC(c2ccc(F)cc2)c2ccc(F)cc2)CC1`, the Ki in series [2] was 0.00451 µM; in series [12], 0.283 µM; in [3] it was 0.00203 µM; in series [6] it was 2.9 µM; in series [7] it was 2.51 µM; in series [8], 4.11 µM. The molecule further displayed an inhibitory constant (Ki) in [9] of 0.92 µM. The results for the Ratio Ki in series [4] and in series [5] were 62.8 and 0.45, respectively. Also, the figures for the Stabilty in series [10] and in [11] were 7% and 100%, respectively.

Regarding `CC(O)CN1CCN(CC[S+]([O-])C(c2ccc(F)cc2)c2ccc(F)cc2)CC1` (stereo not drawn), the values for the Ki in series [12], in series [3] and in series [9] were 97.8 µM, 0.454 µM and over 100 µM, respectively.
